Tests used:
[1] = Cytotoxicity against human RCC4/VHL cells after 4 days by XTT assay; type: functional, cell-based; conditions: 96 h
Method in brief: (§1)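 RCC4 (VHL-null) and RCC4/VHL (VHL reintroduced) cells kept in DMEM plus 10% FCS. After 4 d, media removed; XTT (0.3 mg/mL) with N-methyl dibenzopyrazine methyl sulfate in phenol red-free media added, 1–2 h at 37 °C. IC50 = concentration giving 50% growth inhibition.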

[2] = Cytotoxicity against human RCC4 cells after 4 days by XTT assay; type: functional, cell-based; conditions: RCC4, 96 h; method in brief: as §1
[3] = Selectivity ratio of IC50 for human RCC4/VHL cells to IC50 for human RCC4 cells; type: functional
Method in brief: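 IC50 values from 4-day XTT growth inhibition in RCC4/VHL and parental RCC4 cells (serial dilution from 40 µM top, triplicate); ratio taken as RCC4/VHL IC50 over RCC4 IC50.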

CCN(c1cccc(C)c1)c1nc(-c2ccncc2-c2cn(CCOCCOCCOCCOCCOCCOCCN)nn2)cs1
IC50 [1]: > 40 µM
IC50 [2]: > 40 µM

Cl.O=C(Nc1cccnc1)c1ccc(CNS(=O)(=O)c2ccc(CN3CCOCC3)cc2)cc1
Ratio IC50 [3]: >100
IC50 [2]: < 1 µM

CN1CCN(Cc2ccc(S(=O)(=O)NCc3ccc(C(=O)Nc4cccnc4)cc3)cc2)CC1
Ratio IC50 [3]: >100
IC50 [2]: < 1 µM

COc1ccc(S(=O)(=O)NCc2ccc(C(=O)Nc3cccnc3)cc2)cc1OC
Ratio IC50 [3]: >100
IC50 [2]: < 1 µM

CC(C)(C)c1ccc(S(=O)(=O)NCc2ccc(C(=O)Nc3cccnc3)cc2)cc1
Ratio IC50 [3]: >250
IC50 [1]: > 40 µM
IC50 [2]: 0.16 µM

Cc1cccc(Nc2nc(-c3ccnc(-c4cn(CCOCCOCCOCCOCCOCCOCCN)nn4)c3)cs2)c1
IC50 [1]: > 40 µM
IC50 [2]: > 40 µM

Cn1ccc(-c2cccc(S(=O)(=O)NCc3ccc(C(=O)Nc4cccnc4)cc3)c2)n1
Ratio IC50 [3]: >100
IC50 [2]: < 1 µM

NCCOCCOCCOCCOCCOCCOCC#Cc1ccc(S(=O)(=O)NCc2ccc(C(=O)Nc3cccnc3)cc2)cc1
Ratio IC50 [3]: >7
IC50 [1]: > 40 µM
IC50 [2]: 5.8 µM

NCCOCCOCCOCCOCCOCCOCCCc1ccc(S(=O)(=O)NCc2ccc(C(=O)Nc3cccnc3)cc2)cc1
Ratio IC50 [3]: >5
IC50 [1]: > 40 µM
IC50 [2]: 7.9 µM

Cc1cccc(Nc2nc(-c3ccncc3)cs2)c1
Ratio IC50 [3]: 19
IC50 [1]: 40 µM
IC50 [2]: 2.1 µM

CCN(c1cccc(C)c1)c1nc(-c2ccnc(-c3cn(CCOCCOCCOCCOCCOCCOCCN)nn3)c2)cs1
IC50 [1]: > 40 µM
IC50 [2]: > 40 µM

Cc1cccc(S(=O)(=O)NCc2ccc(C(=O)Nc3cccnc3)cc2)c1
Ratio IC50 [3]: > 100
IC50 [2]: < 1 µM

Cc1cccc(Nc2nc(-c3ccnc(-c4cn(CCCCCCN)nn4)c3)cs2)c1.O=C(O)C(F)(F)F
Ratio IC50 [3]: 1.5
IC50 [1]: 2.6 µM
IC50 [2]: 1.7 µM

CN1CCN(c2ccc(S(=O)(=O)NCc3ccc(C(=O)Nc4cccnc4)cc3)cc2)CC1
Ratio IC50 [3]: >100
IC50 [2]: < 1 µM

NCCOCCOCCOCCOCCOCCOCCCc1ccc(S(=O)(=O)NCc2ccc(C(=O)Nc3ccccc3)cc2)cc1
IC50 [1]: > 40 µM
IC50 [2]: > 40 µM

Cc1cccc(Nc2nc(-c3ccncc3-c3cn(CCOCCOCCOCCOCCOCCOCCN)nn3)cs2)c1.O=C(O)C(F)(F)F
Ratio IC50 [3]: 1.3
IC50 [1]: 3.9 µM
IC50 [2]: 2.9 µM
